Tests used:
[1] = Aqueous solubility of the compound; assay type: physicochemical; settings: buffer
[2] = molecular target: T1, Adenosine receptor A3 (Homo sapiens, UniProt P0DMS8); experiment: Displacement of [125I]N6-(4-amino-3-iodobenzyl)adenosine-5'-N-methyluronamide from human adenosine A3 receptor expressed in CHO cell membranes
T1 sequence (P0DMS8 whole entry): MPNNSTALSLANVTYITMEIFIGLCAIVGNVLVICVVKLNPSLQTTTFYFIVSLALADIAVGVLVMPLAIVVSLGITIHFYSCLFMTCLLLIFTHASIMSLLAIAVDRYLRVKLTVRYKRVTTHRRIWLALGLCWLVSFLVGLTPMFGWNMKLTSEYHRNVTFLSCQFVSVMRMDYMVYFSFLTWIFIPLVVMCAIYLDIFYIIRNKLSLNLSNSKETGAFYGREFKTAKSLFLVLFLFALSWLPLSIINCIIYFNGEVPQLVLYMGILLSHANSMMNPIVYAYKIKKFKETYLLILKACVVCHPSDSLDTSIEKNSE

[3] = molecular target: T2, Adenosine receptor A1 (Homo sapiens, UniProt P30542); experiment: Displacement of [3H]N6-R-phenylisopropyladenosine from human adenosine A1 receptor expressed in CHO cell membranes
T2 sequence (P30542 whole entry): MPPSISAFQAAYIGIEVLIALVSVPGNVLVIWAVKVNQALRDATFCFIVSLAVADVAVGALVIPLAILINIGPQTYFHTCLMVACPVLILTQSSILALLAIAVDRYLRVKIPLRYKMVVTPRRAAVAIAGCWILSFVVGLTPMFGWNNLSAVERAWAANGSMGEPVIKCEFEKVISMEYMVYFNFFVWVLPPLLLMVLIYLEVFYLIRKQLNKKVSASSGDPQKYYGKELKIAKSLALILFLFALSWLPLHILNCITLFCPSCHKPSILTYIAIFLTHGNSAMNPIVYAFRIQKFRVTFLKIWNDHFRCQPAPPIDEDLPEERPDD
Method in brief: (§1)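 Radioligand binding at the human receptor subtypes. Nonspecific binding was defined with adenosine 5′-N-ethyluronamide (10 μM). Ki values came from displacement curves, mean ± SEM, n = 3 unless noted. Single-point data were expressed as % inhibition of binding at 10 μM.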

[4] = molecular target: Adenosine receptor A2a (Homo sapiens) (UniProt P29274); experiment: Displacement of [3H]2-[p-(2-carboxyethyl)phenyl-ethylamino]-5'-Nethylcarboxamidoadenosine from human adenosine A2A receptor expressed in HEK293 cell membranes at 10 uM; method in brief: as §1
[5] = molecular target: T3, Adenosine receptor A1 (Homo sapiens) (UniProt P30542); experiment: Displacement of [3H]N6-R-phenylisopropyladenosine from human adenosine A1 receptor expressed in CHO cell membranes at 10 uM; method in brief: as §1
T3 sequence (whole entry): T2 sequence (P30542 whole entry)

[6] = tested on: Mus musculus; experiment: Analgesic activity in mouse chronic constriction injury model of neuropathic pain assessed as protection of ipsilateral hind paw mechanoallodynia of sciatic nerve at 0.3 to 30 umol/kg administered through oral gavage at point of peak pain on day 7 measured at 3 hrs; assay type: functional
Method in brief: (§2)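 Mice had sciatic nerve chronic constriction injury. Compound was given by oral gavage on day 7, at peak pain. Mechanoallodynia was scored on the ipsilateral and contralateral hind paws at the 1 h and 3 h time points, as % protection. n = 4 per group, some n = 3.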

[7] = tested on: Mus musculus; experiment: Analgesic activity in mouse chronic constriction injury model of neuropathic pain assessed as protection of ipsilateral hind paw mechanoallodynia of sciatic nerve at 0.3 to 30 umol/kg administered through oral gavage at point of peak pain on day 7 relative to control measured at 1 hr; assay type: functional; method in brief: as §2
[8] = tested on: Mus musculus; experiment: Analgesic activity in mouse chronic constriction injury model of neuropathic pain assessed as time of peak protection at 0.3 to 30 umol/kg administered through oral gavage at point of peak pain on day 7; assay type: functional; method in brief: as §2
[9] = tested on: Mus musculus; experiment: Effect on contralateral side hind paw in mouse chronic constriction injury model of neuropathic pain at 0.3 to 30 umol/kg administered through oral gavage at point of peak pain on day 7; assay type: ADME, organism-based; settings: in vivo; method in brief: as §2
[10] = molecular target: T4, Adenosine receptor A2b (Homo sapiens) (UniProt P29275); experiment: Displacement of [3H]MRS1754 from human adenosine A2B receptor expressed in HEK293 cell membranes at 10 uM
T4 sequence (whole entry): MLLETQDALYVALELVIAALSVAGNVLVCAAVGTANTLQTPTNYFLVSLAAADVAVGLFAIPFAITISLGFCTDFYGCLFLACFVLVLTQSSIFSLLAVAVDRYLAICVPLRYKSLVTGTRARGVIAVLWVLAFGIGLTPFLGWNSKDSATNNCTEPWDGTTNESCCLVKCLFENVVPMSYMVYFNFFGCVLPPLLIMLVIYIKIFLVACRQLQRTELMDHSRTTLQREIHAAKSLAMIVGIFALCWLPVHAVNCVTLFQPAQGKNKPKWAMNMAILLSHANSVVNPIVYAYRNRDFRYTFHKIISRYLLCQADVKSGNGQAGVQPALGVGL

[11] = molecular target: T5, Adenosine receptor A3 (Mus musculus, UniProt Q61618); experiment: Binding affinity to mouse adenosine A3 receptor expressed in HEK293 cell membranes
T5 sequence (Q61618 whole entry): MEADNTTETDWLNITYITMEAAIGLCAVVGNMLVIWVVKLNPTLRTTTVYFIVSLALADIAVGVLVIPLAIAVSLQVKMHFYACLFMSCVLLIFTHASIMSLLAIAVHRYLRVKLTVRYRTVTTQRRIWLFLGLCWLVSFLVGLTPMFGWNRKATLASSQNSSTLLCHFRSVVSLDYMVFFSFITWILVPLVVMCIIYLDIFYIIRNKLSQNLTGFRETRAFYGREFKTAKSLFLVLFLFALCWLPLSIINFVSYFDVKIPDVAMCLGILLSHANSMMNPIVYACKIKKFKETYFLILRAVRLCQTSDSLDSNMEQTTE
Method in brief: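 Radioligand binding used membranes of HEK293 cells expressing the mouse or the canine A3 receptor.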

[12] = molecular target: 5-hydroxytryptamine receptor 2B (Homo sapiens, UniProt P41595); experiment: Binding affinity to 5HT2B receptor (unknown origin)
[13] = molecular target: T6, Adenosine receptor A3 (Canis lupus familiaris, UniProt Q28309); experiment: Binding affinity to canine adenosine A3 receptor expressed in HEK293 cell membranes
T6 sequence (Q28309 whole entry): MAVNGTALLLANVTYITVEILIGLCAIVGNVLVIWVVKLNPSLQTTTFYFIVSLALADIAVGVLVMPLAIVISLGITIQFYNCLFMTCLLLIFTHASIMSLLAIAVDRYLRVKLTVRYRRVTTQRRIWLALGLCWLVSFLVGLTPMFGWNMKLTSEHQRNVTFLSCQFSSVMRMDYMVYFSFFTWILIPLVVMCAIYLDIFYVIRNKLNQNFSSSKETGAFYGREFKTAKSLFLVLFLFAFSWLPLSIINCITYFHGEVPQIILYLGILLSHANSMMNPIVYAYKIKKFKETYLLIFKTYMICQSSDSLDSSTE
Method in brief: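 Radioligand binding used membranes of HEK293 cells expressing the mouse or the canine A3 receptor. Affinities were given as Ki in nM, mean ± SEM, n = 3.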

[14] = tested on: Mus musculus; experiment: Analgesic activity in mouse chronic constriction injury model of neuropathic pain assessed as protection of ipsilateral hind paw mechanoallodynia of sciatic nerve at 0.3 to 30 umol/kg administered through oral gavage at point of peak pain on day 7; assay type: functional; settings: 168 h; method in brief: as §2
[15] = tested on: Mus musculus; experiment: Analgesic activity in mouse chronic constriction injury model of neuropathic pain assessed as time duration protection hind paw mechanoallodynia of sciatic nerve at 3 umol/kg administered through oral gavage at point of peak pain on day 7; assay type: functional
Method in brief: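 In CCI mice, 3 μmol/kg was given p.o. on day 7. The time course of protection against hind paw mechanoallodynia was followed, n = 4. Data were mean ± SEM, analysed by two-tailed two-way ANOVA with Bonferroni comparisons versus day 0.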

[16] = molecular target: T1, Adenosine receptor A3; experiment: Agonist activity at human adenosine A3 receptor expressed in CHO cells assessed as inhibition of cAMP production; assay type: functional, cell-based
Method in brief: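 Read-out was inhibition of cyclic AMP production in membranes prepared from CHO cells expressing the human A3 receptor. The value is an EC50 with full agonism assessed.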

[17] = tested on: Mus musculus; experiment: Analgesic activity in intraperitoneally dosed mouse chronic constriction injury model of neuropathic pain assessed as time of peak protection; assay type: functional
[18] = tested on: Mus musculus; experiment: Analgesic activity in intraperitoneally dosed mouse chronic constriction injury model of neuropathic pain; assay type: functional; settings: ip

Adenosine receptor A2a (Homo sapiens), sequence (P29274 whole entry): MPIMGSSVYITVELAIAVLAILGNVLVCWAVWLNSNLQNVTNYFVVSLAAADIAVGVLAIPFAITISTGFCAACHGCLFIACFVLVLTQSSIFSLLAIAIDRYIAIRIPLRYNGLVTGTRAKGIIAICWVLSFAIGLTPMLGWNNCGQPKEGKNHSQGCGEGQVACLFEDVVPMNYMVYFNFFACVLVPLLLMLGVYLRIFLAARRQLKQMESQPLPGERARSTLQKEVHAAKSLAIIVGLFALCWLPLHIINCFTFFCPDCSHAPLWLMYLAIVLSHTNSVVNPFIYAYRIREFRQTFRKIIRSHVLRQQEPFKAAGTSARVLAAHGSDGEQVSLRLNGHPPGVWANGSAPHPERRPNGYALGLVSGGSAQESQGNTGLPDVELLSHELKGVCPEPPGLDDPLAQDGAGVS
5-hydroxytryptamine receptor 2B, sequence (P41595 whole entry): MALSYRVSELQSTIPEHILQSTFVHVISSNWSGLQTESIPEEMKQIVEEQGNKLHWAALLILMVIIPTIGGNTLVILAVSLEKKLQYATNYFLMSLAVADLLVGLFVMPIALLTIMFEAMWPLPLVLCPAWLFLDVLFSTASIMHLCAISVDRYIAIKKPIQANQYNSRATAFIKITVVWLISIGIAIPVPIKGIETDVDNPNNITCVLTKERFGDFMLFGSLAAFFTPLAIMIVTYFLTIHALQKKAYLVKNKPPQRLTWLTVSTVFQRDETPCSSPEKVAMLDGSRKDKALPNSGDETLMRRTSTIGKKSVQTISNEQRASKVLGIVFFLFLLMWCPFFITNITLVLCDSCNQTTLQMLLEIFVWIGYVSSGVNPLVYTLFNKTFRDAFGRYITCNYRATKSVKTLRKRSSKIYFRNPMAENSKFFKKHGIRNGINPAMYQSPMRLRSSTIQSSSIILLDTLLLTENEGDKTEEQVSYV

SMILES | Ki [2] [nM] | inhibition [4] [%] | inhibition [5] [%] | Activity [6] [%] | Emax [7] [%] | Time [8] [h] | Activity [9] | further results
CNC(=O)[C@@]12C[C@@H]1[C@@H](n1cnc3c(NCC4CCC4)nc(-n4cc(-c5ccc(Cl)s5)nn4)nc31)[C@H](O)[C@@H]2O | 21 | 42 |  |  |  |  |  | solubility [1]: Insoluble; Ki [3]: 710 nM
CNC(=O)[C@@]12C[C@@H]1[C@@H](n1cnc3c(NC(C)C)nc(C#Cc4ccc(Cl)s4)nc31)[C@H](O)[C@@H]2O | 2.9 | 17 | 26 | 39 | 88 | 1 | Non-toxic | 
CNC(=O)[C@@]12C[C@@H]1[C@@H](n1cnc3c(NC4CC4)cc(C#Cc4ccc(Cl)s4)nc31)[C@H](O)[C@@H]2O | 10 | 11 | 26 |  |  |  |  | 
CCCNc1nc(C#Cc2ccc(Cl)s2)nc2c1ncn2[C@H]1[C@H](O)[C@H](O)[C@]2(C(=O)NC)C[C@H]12 | 1.1 | 34 | 22 | 93 | 95 | 1 | Non-toxic | inhibition [10]: 34%; Ki [11]: 6.8 nM; Ki [12]: Not Active; Ki ([13]; read-out: Ki): 5.8 nM
CNC(=O)[C@@]12C[C@@H]1[C@@H](n1cnc3c(NC)nc(C#Cc4ccc(Cl)s4)nc31)[C@H](O)[C@@H]2O |  |  |  | 46 | 93 | 1 | Non-toxic | ED50 [14]: 0.73 µmol/kg; Ki [13]: 8.5 nM
CNC(=O)[C@@]12C[C@@H]1[C@@H](n1cnc3c(NC4CCC4)nc(C#Cc4ccc(Cl)s4)nc31)[C@H](O)[C@@H]2O | 4.5 | 34 | 39 | 95 | 97 | 1 | Non-toxic | 
CCNc1cc(C#Cc2ccc(Cl)s2)nc2c1ncn2[C@H]1[C@H](O)[C@H](O)[C@]2(C(=O)NC)C[C@H]12 | 1.7 | 0 | 10 | 84 | 93 | 1 | Non-toxic | inhibition [10]: 17%; Time [15]: 5 h; EC50 [16]: 1.5 nM; Ki [11]: 16 nM; Ki ([12]; read-out: Ki): 2500 nM; Ki ([13]; read-out: Ki): 49 nM
CNC(=O)[C@@]12C[C@@H]1[C@@H](n1cnc3c(NC)cc(C#Cc4ccc(Cl)s4)nc31)[C@H](O)[C@@H]2O | 3 | 8 | 15 | 80 | 91 | 1 | Non-toxic | Ki [11]: 31 nM; Ki ([13]; read-out: Ki): 75 nM
NCC1(CC(=O)O)CCCCC1 [GABAPENTIN] |  |  |  |  |  |  |  | Time [17]: 1 h; ED50 [18]: 140 µmol/kg
CNC(=O)[C@@]12C[C@@H]1[C@@H](n1cnc3c(NC4CC4)nc(C#Cc4ccc(Cl)s4)nc31)[C@H](O)[C@@H]2O | 1 | 44 | 47 | 36 | 76 | 1 | Non-toxic | 
CNC(=O)[C@@]12C[C@@H]1[C@@H](n1cnc3c(NCC4CCC4)nc(C#Cc4ccc(Cl)s4)nc31)[C@H](O)[C@@H]2O | 15 | 5 | 34 | 90 | 98 | 1 | Non-toxic | 
CNC(=O)[C@@]12C[C@@H]1[C@@H](n1cnc3c(NCC4CC4)nc(-n4cc(-c5ccc(Cl)s5)nn4)nc31)[C@H](O)[C@@H]2O | 9.4 | 44 |  |  |  |  |  | Ki [3]: 1350 nM
CCCNc1cc(C#Cc2ccc(Cl)s2)nc2c1ncn2[C@H]1[C@H](O)[C@H](O)[C@]2(C(=O)NC)C[C@H]12 | 38 | 11 |  |  |  |  |  | Ki [3]: 2440 nM
CNC(=O)[C@@]12C[C@@H]1[C@@H](n1cnc3c(NCC4CC4)nc(C#Cc4ccc(Cl)s4)nc31)[C@H](O)[C@@H]2O | 7.9 | 3 | 24 | 85 | 94 | 1 | Non-toxic | 
CCCNc1cc(-n2cc(-c3ccc(Cl)s3)nn2)nc2c1ncn2[C@H]1[C@H](O)[C@H](O)[C@]2(C(=O)NC)C[C@H]12 | 110 | 4 | 44 |  |  |  |  | 
CCCCNc1nc(C#Cc2ccc(Cl)s2)nc2c1ncn2[C@H]1[C@H](O)[C@H](O)[C@]2(C(=O)NC)C[C@H]12 | 2.9 | 0 | 6 | 24 | 68 | 1 | Non-toxic | 
CCNc1nc(C#Cc2ccc(Cl)s2)nc2c1ncn2[C@H]1[C@H](O)[C@H](O)[C@]2(C(=O)NC)C[C@H]12 | 3.8 | 12 | 28 | 87 | 98 | 1 | Non-toxic | ED50 [14]: 0.9 µmol/kg; Ki [11]: 27 nM; Ki ([13]; read-out: Ki): 1.5 nM
